Laboratory results published in ChEMBL document CHEMBL1135673, “Antitumor imidazotetrazines. 41. Conjugation of the antitumor agents mitozolomide and temozolomide to peptides and lexitropsins bearing DNA major and minor groove-binding structural motifs” (J Med Chem, 2002).
Peptide text beside a SMILES is read from it. * marks the point of attachment. X1 = O=C(c1ncn2c(=O)n(CCCl)nnc12)*

How the values were obtained:
Assay type in all cases: functional, cell-based
[1] = In vitro cytotoxicity against mouse TLX5 lymphoma cells
Outline: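 TLX5 lymphoma cells kept in exponential growth at 2 × 10⁴ cells/mL in RPMI 1640 with 15% fetal calf serum. Cells were dosed with drug in DMSO (10 μL per 2 mL well), triplicate wells per concentration, with DMSO-only controls. After 72 h at 37 °C under 5% CO₂, cells were Coulter-counted. IC₅₀ was taken from % of control growth plots as the mean of two determinations.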

[2] = In vitro cytotoxicity against human xeroderma pigmentosum fibroblast cells HMGZip (mer-)
Outline: (§1)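 Xeroderma pigmentosum fibroblasts HMGZip 1a (Mer⁻) and HMGhAT 2b (Mer⁺) grown in MEM, plated at 1000 cells/well, and assayed by the method of Baer et al.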

[3] = In vitro cytotoxicity against human xeroderma pigmentosum fibroblast cells […] (mer+); outline: as §1

Row | Compound | IC50 [1] [µM] | IC50 [2] [µM] | IC50 [3] [µM]
1 | COC(=O)[C@@H](NC(=O)[C@H](C)NC(=O)c1ncn2c(=O)n(CCCl)nnc12)C(C)C | 6.9 |  | 
2 | CC(C)C[C@@H](NC(=O)c1ncn2c(=O)n(CCCl)nnc12)C(=O)O |  | 57 | 
3 | COC(=O)C(CCCCN)NC(=O)c1ncn2c(=O)n(CCCl)nnc12 (stereo not drawn) |  | 68 | 
4 | NC(=O)CNC(=O)c1ncn2c(=O)n(CCCl)nnc12 | 34 |  | 
5 | C[C@@H](NC(=O)c1ncn2c(=O)n(CCCl)nnc12)C(=O)O |  | 198 | 
6 | COC(=O)C(CO)NC(=O)c1ncn2c(=O)n(CCCl)nnc12 (stereo not drawn) | 5 |  | 
7 | COC(=O)C(C)NC(=O)c1ncn2c(=O)n(CCCl)nnc12 (stereo not drawn) | 1.5 |  | 
8 | CC(C)(C)NC(=O)c1ncn2c(=O)n(CCCl)nnc12 | 2 |  | 
9 | O=C(O)c1ncn2c(=O)n(CCCl)nnc12 | 15.8 |  | 
10 | COC(=O)C(CCSC)NC(=O)c1ncn2c(=O)n(CCCl)nnc12 (stereo not drawn) | 50 |  | 
11 | CC(C)[C@H](NC(=O)[C@@H](NC(=O)c1ncn2c(=O)n(CCCl)nnc12)[C@@H](C)O)C(=O)NCC(=O)O |  | 437 | > 500
12 | COC(=O)C(Cc1c[nH]c2ccccc12)NC(=O)c1ncn2c(=O)n(CCCl)nnc12 (stereo not drawn) | 3.7 |  | 
13 | CCOC(=O)CNC(=O)c1ncn2c(=O)n(CCCl)nnc12 | 25 |  | 
14 | NCCCCC(NC(=O)c1ncn2c(=O)n(CCCl)nnc12)C(=O)O (stereo not drawn) |  | 42 | 
15 | CC(C)[C@H](NC(=O)[C@@H](NC(=O)c1ncn2c(=O)n(CCCl)nnc12)[C@@H](C)O)C(=O)NCC(=O)N[C@@H](CCCN=C(N)N)C(=O)O (X1-TVGR-OH) |  | 288 | > 500
16 | CC(C)[C@H](NC(=O)[C@@H](NC(=O)c1ncn2c(=O)n(CCCl)nnc12)[C@@H](C)O)C(=O)N[C@@H](CO)C(=O)N[C@@H](CCCN=C(N)N)C(=O)O (X1-TVSR-OH) |  | 351 | > 500
17 | NC(=O)c1ncn2c(=O)n(CCCl)nnc12 [MITOZOLOMIDE] | 2.5 | 20 | 30
18 | Cn1nnc2c(C(N)=O)ncn2c1=O [TEMOZOLOMIDE] | 5 |  | 
